# Hit rate of the full screen: of about 65,000 compounds, about 1,400 (2.2%) were called active. Shown is part of a subset that was picked to be rich in actives. Unmarked numbers belong to inactive results.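 The calls were made as follows: active = growth inhibition at or above a cutoff equal to the mean over every tested compound plus 3 SD (cut at about 60% in these data); inactive = the rest.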
# Experiment: E. coli ΔtolC antibacterial growth inhibition – strain BW25113 ΔtolC::kan, 384-well, primary screen (AID 573)
# Conditions: E. coli BW25113 tolC mutant growth, OD615; active compounds read high; screened at 10 µM (by protocol)
# Outline: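 Test system: E. coli BW25113 ΔtolC::kan bacteria; incubation: 37 °C, 20 h exposure; medium: LB broth supplemented with 50 µg/mL kanamycin; read-out basis: percent growth inhibition; signal: A615 absorbance measurement; compound: 10 µM final, single dose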
row,SMILES,growth inhibition
1,COc1cccc(Nc2nnc(SCC(=O)N3CC(C)OC(C)C3)s2)c1 (stereo unspecified),8.6%
2,COc1ccc2c(c1)CCc1c(C(=O)Nc3c(C)n(C)n(-c4ccccc4)c3=O)noc1-2,-4.64%
3,COC(=O)c1cc(C(=O)CSc2nc(C)cc(C)n2)ccc1O,68% (active)
4,COc1ccc2c3c(c(=O)oc2c1OCC(=O)C(C)(C)C)CCCC3,10.7%
5,Cc1cc(NS(=O)(=O)c2ccccc2)no1,-26.8%
6,COC(=O)CSc1nc(C2CC2)nc2ccccc12,15.2%
7,CC(C)CNC(=O)c1cc(-c2ccc(Br)cc2)on1,1.43%
8,O=C(Nc1ccc(Cl)cn1)Nc1cccs1,6.13%
9,Cc1cnc(NC(=O)CSc2nnc(-c3ccccc3)n2Cc2ccccc2)s1,1%
10,CCCCCCn1c(SCC(=O)c2ccccc2)nc2c1c(=O)[nH]c(=O)n2C,14.9%
11,N#Cc1c(N)n(CCOC(=O)c2ccc(Cl)cc2)c2nc3ccccc3nc12,5%
12,NC(=O)c1ccccc1NC(=O)c1ccccc1F,-2.79%
13,COC(=O)c1ccc2c(c1)S(=O)(=O)NC(=NCCCN1CCOCC1)S2,-18.4%
14,COCCNC(=O)c1ccccc1-c1nc(-c2ccccc2Cl)no1,1.03%
15,CCOC(=O)C1CCN(C(=O)C2CCN(S(=O)(=O)N3CCCC3)CC2)CC1,-4.22%
16,Cc1ncc(CC(=O)n2cc(C(=O)c3cc(Cl)ccc3O)cn2)s1,5.26%

row,SMILES,growth inhibition
1,CCOC(=O)C1Cn2c(nc3c(c2=O)C(C)(CC)Cc2ccccc2-3)S1 (stereo unspecified),67.9% (active)
2,c1ccc(Nc2nc(-c3ccncc3)cs2)nc1,-16.7%
3,COC(=O)CSC1=C(C#N)C(c2ccccc2OC)C(C(=O)OC)C(=O)N1 (stereo unspecified),-1.55%
4,COC(=O)c1ccc(NC(=O)CSc2nnc(CNc3ccc(OC)cc3)n2C)cc1,3.76%
5,CC1=CC(C)(C)N(C(=O)CSc2nnc(-c3ccccc3)o2)c2ccc(C)cc21,65.4% (active)
6,O=C(NCc1ccco1)C1CCCN(S(=O)(=O)c2cccc3nonc23)C1 (stereo unspecified),-21.5%
7,COc1cccc(-c2nnc(NC(=O)c3ccc(S(=O)(=O)N(CC(C)C)CC(C)C)cc3)o2)c1,98.8% (active)
8,COc1cc(C2C(C(=O)c3ccc(C)o3)=C(O)C(=O)N2CCc2ccccc2)ccc1O (stereo unspecified),5.33%
9,CCOC(=O)C1=C(C)NC(C)=C(C(=O)OCC)C1C1=COCCO1,5.25%
10,CC(=O)Nc1ccc(-c2nn3c(C)nnc3s2)cc1C,-9.56%
11,Cn1c(=O)c2c(nc(SCCNS(=O)(=O)c3ccccc3)n2C)n(C)c1=O,0.89%
12,CCOC(=O)N1CCC(NC(=O)Cn2cc3c(n2)CCCCC3)CC1,-12.2%
13,CCCc1nc2ccccc2c(=O)n1NC(=O)c1c(O)c2ccccc2[nH]c1=O,72.5% (active)
14,Clc1ccccc1CSc1nnc(-c2ccco2)c(-c2ccco2)n1,9.86%
15,C=CCNC(=O)CCCOc1cccc(C)c1,-3.22%
